Measured values pooled from the literature.
Compare with care: the assays were run in different laboratories.
ABCB1: ATP-dependent translocase ABCB1 (ABCB1, Homo sapiens, UniProt P08183)
CYP2A6: Cytochrome P450 2A6 (CYP2A6, Homo sapiens, UniProt P11509)

Structure (SMILES)	target	test	system	conditions	endpoint	value
COCCc1ccc(OCC(O)CNC(C)C)cc1 (stereo not shown)	ABCB1	–	MDCK-MDR1	5 µM	Papp A→B	321 nm/s
CC[C@H](C)C(=O)N1CCC(NC(=O)Nc2ccc(OC(F)(F)F)c(F)c2)CC1	ABCB1	transporter efflux, inhibitor, fluorescence	–	10 µM	inhibition	< 25%
CCc1cc(/C(C)=N/OCc2ccc(C3CCCCC3)c(C(F)(F)F)c2)ccc1CN1CC(C(=O)O)C1	CYP2A6	enzyme activity, inhibitor	human, liver microsomes	200 µM, 20 min	inhibition	30.6%
C[C@H]1O[C@@H](O[C@H]2[C@@H](O)C[C@H](O[C@H]3[C@@H](O)C[C@H](O[C@H]4CC[C@@]5(C)[C@H](CC[C@@H]6[C@@H]5C[C@@H](O)[C@]5(C)[C@@H](C7=CC(=O)OC7)CC[C@]65O)C4)O[C@@H]3C)O[C@@H]2C)C[C@H](O)[C@@H]1O	ABCB1	–	human, plasma	oral, 0.5 mg	Cmax	1.99 ng/mL
CCOc1cc2ncc(C#N)c(Nc3ccc(OCc4ccccn4)c(Cl)c3)c2cc1NC(=O)/C=C/CN(C)C	ABCB1	–	MDCK-MDR1, Caco-2	1 µM, 1 h, pH 7.4	efflux ratio	6.37
Cc1ccc(C(=O)N2CCOC[C@H]2Cc2cccc(-n3nccn3)c2)c(-n2nccn2)c1	CYP2A6	enzyme activity, inhibitor	human, liver microsomes	100 µM	inhibition	19%
C[C@]12CCCN1CC1=NNC(=O)c3cc(F)cc4[nH]c2c1c34	ABCB1	–	MDCK-MDR1	10 µM	Papp A→B	255 nm/s
O=C(O)CSc1nnc(Br)n1-c1ccc(C2CC2)c2ccccc12	Multidrug and toxin extrusion protein 2 (SLC47A2, Homo sapiens, UniProt Q86VL8)	transporter uptake, inhibitor	HEK293	100 µM, 2 min	inhibition	-9%
C=C[C@H]1C[N@@]2CC[C@H]1C[C@@H]2[C@@H](O)c1ccnc2ccc(OC)cc12	ABCB1	–	MDCK-MDR1	5 µM	Papp A→B	131 nm/s
CC1(C)CCC2(CC1)N[C@@H](C(=O)N[C@@H]1CC[C@@H](C(N)=O)OC1)[C@H](c1ccnc(Cl)c1F)[C@]21C(=O)Nc2cc(Cl)ccc21	ABCB1	–	Caco-2	1 µM, 2 h	efflux ratio	16.1
